Screening results as filed in PubChem.
This excerpt belongs to a sample that is enriched for hits.
Myeloid diff 2 – promotes myeloid progenitor differentiation. ER-HoxA9 myeloid progenitors, lysozyme-GFP differentiation, flow cytometry. calls only at 10 µM. 360,000 compounds, 1% hits;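 active = normalized GFP-positive differentiation at or above the plate's own cutoff, the solvent-only control mean plus 3 SD; inconclusive = no clear call, values can overlap the other calls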;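 note: cells exposed to compound for four days before flow analysis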
ABCB6 inh 2 – human ABCB6 transporter inhibition. Q9NP58. K562-ABCB6 porphyrin accumulation, flow cytometry, 1 h; stronger effect = lower value. fluorescence ratio to DMSO, % at 10 µM. 360,000 compounds, 0.19% hits. AID 602162;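 active = fluorescence ratio to DMSO below 75%, the collection mean minus 3 SD; inconclusive = too few cells collected in the well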;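 note: signal is porphyrin accumulated inside mitochondria; 100% equals median channel fluorescence of DMSO control wells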
Target sequence (Q9NP58 whole entry, looked up): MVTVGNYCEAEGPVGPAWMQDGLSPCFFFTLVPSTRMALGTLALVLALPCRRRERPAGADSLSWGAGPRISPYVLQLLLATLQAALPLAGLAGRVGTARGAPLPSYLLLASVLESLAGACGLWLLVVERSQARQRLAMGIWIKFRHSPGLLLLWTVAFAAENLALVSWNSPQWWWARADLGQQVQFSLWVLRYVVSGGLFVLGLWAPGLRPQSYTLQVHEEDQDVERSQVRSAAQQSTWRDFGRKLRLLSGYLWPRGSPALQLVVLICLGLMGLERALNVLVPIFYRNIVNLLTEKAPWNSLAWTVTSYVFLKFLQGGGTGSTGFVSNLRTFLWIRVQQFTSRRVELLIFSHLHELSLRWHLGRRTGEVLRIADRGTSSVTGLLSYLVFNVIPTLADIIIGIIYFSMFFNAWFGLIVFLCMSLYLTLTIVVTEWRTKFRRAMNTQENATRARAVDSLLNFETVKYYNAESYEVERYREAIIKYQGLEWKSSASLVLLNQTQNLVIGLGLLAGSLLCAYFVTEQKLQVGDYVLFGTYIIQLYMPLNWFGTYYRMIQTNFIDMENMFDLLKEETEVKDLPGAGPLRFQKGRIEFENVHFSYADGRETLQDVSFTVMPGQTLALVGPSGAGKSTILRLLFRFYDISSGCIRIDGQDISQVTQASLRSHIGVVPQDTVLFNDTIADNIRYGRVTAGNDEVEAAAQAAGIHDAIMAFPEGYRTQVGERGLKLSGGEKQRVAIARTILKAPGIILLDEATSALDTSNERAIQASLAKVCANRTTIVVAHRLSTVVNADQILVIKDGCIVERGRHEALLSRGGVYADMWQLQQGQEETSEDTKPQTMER
Xi reactivation – X-chromosome reactivation activator; activation, % at 7.58 µM; XiGFP mouse fibroblasts, % GFP-positive cells imaging, 3 d; cells co-treated with 5-aza-dC sensitizer; scaled so ellipticine positive control = 100%; AID 743238; 360,000 compounds, 0.055% hits;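 active = mean normalized replicate activation at least 10% and every replicate at or above 10%; inconclusive = only one of the two criteria met; inactive = mean below 10% and not all replicates reach 10%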;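 note: 0% = median of on-plate neutral control wells and 100% = ellipticine 6 µM median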
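assay system = SV40-immortalized XiGFP fibroblast cells, line 68-5-11 | buffer or medium = DMEM plus 5-aza-dC sensitizer | doses = single-point pinned compound dosing | times = 3-day compound exposure, then 15 min fixation at room temperature | benchmarks = positive control ellipticine, 6 µM final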
Myeloid diff – promotes myeloid progenitor differentiation; calls only; 2,300 compounds, 2% hits; ER-HoxA9 myeloid progenitors, GFP/Mac1 double-positive flow; shares compounds with Myeloid diff 2; AID 651706;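 active = share of green or green-and-red cells above 9 and 9% in run 1 or 4 and 3% in run 2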
GFP autofluor – counter-screen for myeloid differentiation promoters: compound fluorescence; shares compounds with Myeloid diff 2; ER-HoxA9 myeloid progenitors, no estrogen, GFP autofluorescence flow cytometry; vehicle wells 0%, positive control 100%; fluorescence response, % (test concentration not listed); 2,300 compounds, 7.4% hits;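 active = over 5% cells positive for green fluorescent reporter, or over 2% positive for both it and APC stain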;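 note: range taken on the double positive population between DMSO and positive control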
* hit, by the source's call; i = inactive; ? = inconclusive; . = not tested or not shown; + = active, no number.

SMILES	Myeloid diff 2	ABCB6 inh 2	Xi reactivation	Myeloid diff	GFP autofluor
COc1cc(CN2CC3(CCN(S(=O)(=O)c4cccc(F)c4)CC3)c3c([nH]c4cc(OC)ccc34)[C@H]2CO)cc(OC)c1	.	.	5	.	.
C[C@@H]1CN([C@@H](C)CO)C(=O)CCCn2nncc2CO[C@@H]1CN(C)Cc1cccc(O)c1	.	.	2	.	.
C[C@@H]1CN([C@@H](C)CO)C(=O)c2cc(NC(=O)Nc3ccc(C(F)(F)F)cc3)ccc2O[C@@H](C)CCCCO[C@H]1CN(C)C(=O)Nc1cccc2ccccc12	.	.	-1	.	.
N#C/C(=C/c1ccc(-c2cccc([N+](=O)[O-])c2)o1)C(=O)Nc1nc(-c2cccs2)cs1	i	106	0	.	.
COc1cc(/C=C/C(=O)c2c(O)ccc3c(C)cc(=O)oc23)ccc1O	i	93	.	.	.
O=C(CCN1C(=O)C2C3C=CC(C4CC34)C2C1=O)Nc1ccc(Cl)cc1O (stereo not given)	+	100	0	i	0
COC(=O)CSc1nnc(-c2ccc(S(=O)(=O)N3CCCCC3)cc2)o1	+	100	.	i	0
O=C(Cc1cccc(NC(=O)C2CCN(C(=O)C3CCC3)CC2)c1)Nc1cccc(C(=O)N2CCCC2)c1	i	98	0	i	0
Cc1nc(SCC(=O)Nc2ccccc2C(F)(F)F)c2c(=O)n(C)c(=O)n(C)c2n1	+	99	.	i	0
CN(C)C(=O)c1cccc(-c2ccc3c(c2)[C@@H]2[C@@H](CCN2C(=O)Cc2ccccn2)[C@H](CO)N3C)c1	.	.	0	.	.
C[C@@H]1CN([C@H](C)CO)C(=O)Cc2cc(NC(=O)C3CC3)ccc2O[C@H]1CN(C)Cc1ccccc1	.	.	0	.	.
Nc1nc(-c2ccc(Oc3ccccc3)cc2)c(CC(=O)O)s1	i	100	0	i	0
Cc1ccc(-c2cc(C(=O)N/N=C/c3ccc([N+](=O)[O-])o3)c3ccccc3n2)o1	?	103	0	.	.
COc1ccccc1-c1ccc(C2[C@@H]3CN(S(=O)(=O)c4ccc(F)cc4)C[C@H]2N3)cc1 (stereo not given in full)	.	.	0	.	.
O=C(CSc1nnnn1-c1ccc(F)cc1)Nc1ccc(N2CCOCC2)c(Cl)c1	+	97	.	i	0
CCc1c(C)nc2ncnn2c1NCCc1ccc(OC)c(OC)c1	i	87	.	.	.
O=C(c1cccc(F)c1F)N1CCCc2ccccc21	i	101	0	.	.
COC(=O)c1ccc(NC(=O)c2cc(-c3ccccn3)nc3ccccc23)cc1	+	104	0	i	0
CCNC(=O)[C@@H]1[C@@H](CO)[C@@H]2Cn3c(cccc3=O)[C@H]1N2Cc1cc(F)ccc1F	.	.	0	.	.
CO[C@@H]1CN(C)C(=O)c2ccc(NS(=O)(=O)c3ccccc3C)cc2OC[C@@H](C)N(S(C)(=O)=O)C[C@H]1C	.	.	0	.	.
COc1cccc(-c2csc(N3CCN(CC(=O)NNC(=O)c4ccc(Cl)cc4)CC3)n2)c1	i	95	.	i	0
CCCCOc1cc(C)nc(NCc2ccccc2)n1	i	95	.	.	.
CCCOc1ccc(N2C(=O)CC(S/C(N)=N/N=C(\C)c3cccs3)C2=O)cc1 (stereo not given)	i	87	.	i	0
CCc1nc2ccc(C(=O)Nc3cc(-c4ccccc4)ccc3OC)cn2c1N(C)Cc1nccs1	+	98	0	i	0
CCO[C@@H]1OC(C(=O)NCc2ccccc2)=C[C@H](c2csc3ccccc23)[C@H]1CCCO	i	94	0	i	0
SMILES	Myeloid diff 2	ABCB6 inh 2	Xi reactivation	Myeloid diff	GFP autofluor
N#CC1=C(S)N(c2ccccc2)C(c2ccc(-c3cc(Cl)ccc3Cl)o2)NC1=O (stereo not given)	i	110	0	i	0
C/C=C/c1ccc([C@@H]2[C@@H](CO)N(C(C)=O)[C@@H]2CNC(=O)c2ccccc2)cc1	.	.	0	.	.
C[C@H]1CN([C@@H](C)CO)S(=O)(=O)c2ccc(C#CC3CC3)cc2O[C@@H]1CN(C)Cc1cccnc1	.	.	0	.	.
c1ccc(COc2cccc(-c3cc4nc(NCCN5CCOCC5)ccn4n3)c2)cc1	+	98	0	i	0
NS(=O)(=O)c1ccc(NC(=O)CCc2ccccc2)cc1	i	103	.	i	0
O=C(c1cccs1)N1CCN(C2CCCCC2)CC1	i	92	.	.	.
COCCCn1c(SCC(=O)OC2CCCCC2)nnc1-c1cccs1	i	104	.	i	0
COc1cccc(Nc2nc(N)nc(-c3oc4ccccc4c3C)n2)c1	i	96	.	.	.
COc1cccc(C#Cc2ccc([C@@H]3[C@H](CO)N4C(=O)CN(C(=O)c5ccncc5)C[C@@H]34)cc2)c1	.	.	0	.	.
C[C@H]1CN([C@@H](C)CO)C(=O)Cc2cc(NC(=O)C3CCCCC3)ccc2O[C@@H]1CN(C)S(=O)(=O)c1cn(C)cn1	.	.	0	.	.
CCOc1ccccc1NC(=O)C(OC(=O)c1ccc(NC(=O)CC#N)cc1)c1ccccc1 (stereo not given)	+	87	0	i	5.3*
COc1ccc(CN(C)C[C@H]2Oc3ccc(NS(C)(=O)=O)cc3CC(=O)N([C@@H](C)CO)C[C@H]2C)cc1	.	.	-1	.	.
COCc1c(C)cc(C)c(/C=N/O)c1C	i	95	.	i	2
C[C@H](CO)N1C[C@H](C)[C@H](CN(C)S(=O)(=O)c2ccc(F)cc2)Oc2ccc(NC(=O)CCN3CCOCC3)cc2C1=O	.	.	0	.	.
CN1C(=O)c2ccc(N3CCCC3)cc2C1=O	i	101	.	.	.
O=C(CC1CC1)N[C@H]1CC[C@H](CCNS(=O)(=O)c2ccc(F)cc2)O[C@@H]1CO	.	.	0	.	.
C/C(=N\NC(=O)C1CCCN(S(=O)(=O)c2ccccc2)C1)c1ccncc1 (stereo not given)	i	104	.	.	.
O=C(Nc1sc2c(c1C(=O)O)CCCC2)c1cccs1	i	101	.	.	.
COc1ccc(-c2csc(NC(=O)c3c(C)noc3C)n2)cc1	i	95	1	.	.
CCOc1ccccc1NC(=O)Nc1ccc2c(c1)OCO2	i	99	0	.	.
COc1ccc(NC(=O)N(C)C[C@@H]2Oc3ccc(NC(=O)Nc4ccc(F)cc4)cc3C(=O)N([C@@H](C)CO)C[C@@H]2C)cc1	.	.	1	.	.
N#C[C@H]1[C@H](c2ccccc2C2=CCCCC2)[C@H](CO)N1C(=O)CN1CCOCC1	.	.	0	.	.
